ChEMBL document CHEMBL5620421, “2,6-Disubstituted 7-(naphthalen-2-ylmethyl)-7H-purines as a new class of potent antitubercular agents inhibiting DprE1” (Eur J Med Chem, 2023)
Values after ≈ are worked out from the molar mass of the structure shown. Active and inactive are the calls of the source. The calls are words filed in the database; no cut-off is given here.

Experiments:
[1] = test system: Mycobacterium tuberculosis; experiment: (§1) Antimycobacterial activity against isoniazid/ethambutol/rifampin/streptomycin/amikacin/gentamicin/clofazimine/ofloxacin […] MDR/XDR clinical isolate Mycobacterium tuberculosis PRAHA 1 assessed as inhibition of mycobacterial growth measured after 14 to 21 days of incubation by Sulas semisynthetic medium based assay; format: functional, organism-based; conditions: time 14-21 day
How it was run: (§2)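 Clinical MDR/XDR M. tuberculosis isolates were tested by the Sula's semisynthetic medium micromethod. Compounds in DMSO at 1000 to 0.5 μmol/L, in twofold-type steps. Incubation at 37 °C, read at 14 and 21 days. MIC99 is the lowest concentration inhibiting >99% of growth. Drug resistance or susceptibility of each isolate is to amikacin, clofazimine, gentamicin, ofloxacin, streptomycin and the others listed.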

[2] = test system: Mycobacterium tuberculosis; experiment: as §1, with “PRAHA 4” for “PRAHA 1”; format: functional, organism-based; conditions: time 14-21 day; how it was run: as §2
[3] = test system: Mycobacterium tuberculosis; experiment: as §1, with “9449/2007” for “PRAHA 1”; format: functional, organism-based; conditions: time 14-21 day; how it was run: as §2
[4] = test system: Mycobacterium tuberculosis; experiment: as §1, with “234/2005” for “PRAHA 1”; format: functional, organism-based; conditions: time 14-21 day; how it was run: as §2
[5] = test system: Mycobacterium tuberculosis; experiment: as §1, with “7357/1998” for “PRAHA 1”; format: functional, organism-based; conditions: time 14-21 day; how it was run: as §2
[6] = test system: Mycobacterium tuberculosis; experiment: as §1, with “8666/2010” for “PRAHA 1”; format: functional, organism-based; conditions: time 14-21 day; how it was run: as §2
[7] = test system: Mycobacterium tuberculosis; experiment: Antibacterial activity against Mycobacterium tuberculosis H37Rv assessed as inhibition of bacterial growth by micro-broth dilution method; format: functional
How it was run: (§3)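 Micromethod MIC in Sula's semisynthetic medium. MIC is the lowest concentration inhibiting >99% of the mycobacterial population. Isoniazid was the standard drug.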

[8] = test system: Mycobacterium tuberculosis; experiment: Antibacterial activity against Mycobacterium tuberculosis H37Rv (ATCC 27294) assessed as inhibition of bacterial growth incubated for 14 days; format: functional; conditions: 336 h, time 14 day; how it was run: as §3
[9] = test system: Mycobacterium tuberculosis; experiment: Antitubercular activity against Mycobacterium tuberculosis CNCTC My 331/88 (H37Rv) assessed as inhibition of bacterial growth measured after 14 days of incubation by Sulas semisynthetic medium based assay; format: functional; conditions: 336 h, time 14 day; how it was run: as §3
[10] = test system: Mycobacterium tuberculosis; experiment: Antitubercular activity against Mycobacterium tuberculosis CNCTC My 331/88 (H37Rv) assessed as inhibition of bacterial growth measured after 21 days of incubation by Sulas semisynthetic medium based assay; format: functional; conditions: 504 h, time 21 day; how it was run: as §3
[11] = test system: Mycobacterium avium; experiment: Antitubercular activity against Mycobacterium avium CNCTC My 330/88 assessed as inhibition of bacterial growth measured after 14 days of incubation by Sulas semisynthetic medium based assay; format: functional; conditions: CNCTC My 330/88, 336 h, time 14 day
How it was run: (§4)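 M. avium was tested by the micromethod in Sula's semisynthetic medium. Compounds in DMSO at 1000 to 0.5 μmol/L. Incubation at 37 °C, read at 14 and 21 days. MIC is the lowest concentration giving >99% growth inhibition.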

[12] = test system: Mycobacterium avium; experiment: Antitubercular activity against Mycobacterium avium CNCTC My 330/88 assessed as inhibition of bacterial growth measured after 21 days of incubation by Sulas semisynthetic medium based assay; format: functional; conditions: CNCTC My 330/88, 504 h, time 21 day; how it was run: as §4
[13] = test system: Mycobacterium kansasii; experiment: Antitubercular activity against Mycobacterium kansasii CNCTC My 235/80 assessed as inhibition of bacterial growth measured after 7 days of incubation by Sulas semisynthetic medium based assay; format: functional; conditions: CNCTC My 235/80, 168 h, time 7 day
How it was run: (§5)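 Micromethod in Sula's semisynthetic medium. MIC is the lowest concentration inhibiting >99% of the mycobacterial population. Isoniazid was the standard.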

[14] = test system: Mycobacterium kansasii; experiment: Antitubercular activity against Mycobacterium kansasii CNCTC My 235/80 assessed as inhibition of bacterial growth measured after 14 days of incubation by Sulas semisynthetic medium based assay; format: functional; conditions: CNCTC My 235/80, 336 h, time 14 day; how it was run: as §5
[15] = test system: Mycobacterium kansasii; experiment: Antitubercular activity against Mycobacterium kansasii CNCTC My 235/80 assessed as inhibition of bacterial growth measured after 21 days of incubation by Sulas semisynthetic medium based assay; format: functional; conditions: CNCTC My 235/80, 504 h, time 21 day; how it was run: as §5
[16] = test system: HepG2; experiment: Cytotoxicity against human HepG2 cells incubated for 24 hrs by MTT assay; format: functional, cell-based; conditions: HepG2, 24 h
How it was run: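 HepG2 cells in DMEM with 10% FBS, seeded at 15 × 10³ cells/well and attached overnight. Exposed for 24 h to serial dilutions prepared from DMSO stocks, final DMSO ≤1%. Then given fresh medium with 0.5 mg/mL MTT for 1 h at 37 °C. Formazan dissolved in DMSO and read at 570 nm. IC50 from 4-parameter nonlinear regression; three independent experiments in triplicate, mean ± SD.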

[17] = Selectivity index, ratio of IC50 for cytotoxicity against human HepG2 cells by MTT assay to MIC99 for antitubercular activity against Mycobacterium tuberculosis CNCTC My 331/88 (H37Rv) assessed as inhibition of bacterial growth measured after 14 days of incubation; format: functional; conditions: time 14 day
How it was run: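 HepG2 cells, 15 × 10³/well, were attached overnight and exposed 24 h to serial dilutions (DMSO ≤1%). Read by MTT at 0.5 mg/mL for 1 h and 570 nm. IC50 from 4-parameter regression, three independent experiments in triplicate. SI is HepG2 IC50 divided by H37Rv MIC99.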

[18] = test system: Staphylococcus aureus; experiment: Antibacterial activity against Staphylococcus aureus C1947 assessed as inhibition of bacterial growth incubated for 24 to 48 hrs by microdilution broth method; format: functional, organism-based; conditions: time 24-48 hrs
How it was run: (§6)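 Clinical isolates kept at –70 °C and subcultured twice on Mueller-Hinton agar, using the second subculture. Broth microdilution in Mueller-Hinton broth at pH 7.4 with two-fold serial compound dilutions and DMSO ≤1% final. Inoculum was 10 μL of a 1.5 × 10⁸ CFU/mL suspension. Incubated at 36 °C ± 1 °C and read at 24 h and 48 h. MIC taken as 95% growth inhibition.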

[19] = test system: Staphylococcus aureus; experiment: Antibacterial activity against methicilin-resistant Staphylococcus aureus C1923 assessed as inhibition of bacterial growth incubated for 24 to 48 hrs by microdilution broth method; format: functional, organism-based; conditions: time 24-48 hrs
How it was run: (§7)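 Clinical isolates, stored at −70 °C, were passaged twice on Mueller-Hinton agar. Broth microdilution in Mueller-Hinton broth, pH 7.4, with twofold serial dilutions. DMSO was at most 1% final. Inoculum 1.5 × 10⁸ CFU/mL suspension. MIC is 95% growth inhibition, read after 24 and 48 h at 36 °C.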

[20] = test system: Staphylococcus epidermidis; experiment: Antibacterial activity against Staphylococcus epidermidis C1936 assessed as inhibition of bacterial growth incubated for 24 to 48 hrs by microdilution broth method; format: functional, organism-based; conditions: time 24-48 hrs; how it was run: as §6
[21] = test system: Enterococcus faecium; experiment: Antibacterial activity against vancomycin-resistant Enterococcus faecium assessed as inhibition of bacterial growth incubated for 24 to 48 hrs by microdilution broth method; format: functional, organism-based; conditions: time 24-48 hrs; how it was run: as §7
[22] = test system: Escherichia coli; experiment: Antibacterial activity against Escherichia coli A1235 assessed as inhibition of bacterial growth incubated for 24 to 48 hrs by microdilution broth method; format: functional, organism-based; conditions: time 24-48 hrs; how it was run: as §6
[23] = test system: Klebsiella pneumoniae; experiment: Antibacterial activity against ESBL negative Klebsiella pneumoniae C1950 assessed as inhibition of bacterial growth incubated for 24 to 48 hrs by microdilution broth method; format: functional, organism-based; conditions: time 24-48 hrs; how it was run: as §6
[24] = test system: Klebsiella pneumoniae; experiment: Antibacterial activity against ESBL positive Klebsiella pneumoniae C1914 assessed as inhibition of bacterial growth incubated for 24 to 48 hrs by microdilution broth method; format: functional, organism-based; conditions: time 24-48 hrs; how it was run: as §6
[25] = test system: Pseudomonas aeruginosa; experiment: Antibacterial activity against multidrug-resistant Pseudomonas aeruginosa A1245 assessed as inhibition of bacterial growth incubated for 24 to 48 hrs by microdilution broth method; format: functional, organism-based; conditions: time 24-48 hrs; how it was run: as §7

Compound	MIC99 [9] [µM]	MIC99 [10] [µM]	MIC99 [11] [µM]	MIC99 [12] [µM]	MIC99 [13] [µM]	MIC99 [14] [µM]	MIC99 [15] [µM]	IC50 [16] [µM]	Selectivity Index [17]	Activity [18]	Activity [19]	Activity [20]	Activity [21]	Activity [22]	Activity [23]	Activity [24]	Activity [25]	also measured
GENTAMICIN	–	–	–	–	–	–	–	–	–	–	–	–	–	–	–	–	–	MIC99 [1]: 1 µM; MIC99 [2]: 0.5 µM; MIC99 [3]: 1 µM; MIC99 [4]: 0.25 µM; MIC99 [5]: 1 µM; MIC99 [6]: 2 µM
C[C@H]1COC2(CCN(c3nc(=O)c4cc(C(F)(F)F)cc([N+](=O)[O-])c4s3)CC2)O1 [BTZ-043]	–	–	–	–	–	–	–	–	–	–	–	–	–	–	–	–	–	MIC [7]: 1 ng/mL (≈ 2.32 nM)
COc1ncnc(Cn2cc(C(=O)NCCO)c3ncc(C)cc32)c1C [TBA-7371]	–	–	–	–	–	–	–	–	–	–	–	–	–	–	–	–	–	MIC [8]: 640 ng/mL (≈ 1800 nM)
CCCCNc1nc(N2CCOCC2)nc2ncn(Cc3ccc4ccccc4c3)c12	4 (≈ 1.67 µg/mL)	4 (≈ 1.67 µg/mL)	64 (≈ 26.7 µg/mL)	125 (≈ 52.1 µg/mL)	8 (≈ 3.33 µg/mL)	8 (≈ 3.33 µg/mL)	8 (≈ 3.33 µg/mL)	30.8	7.7	inactive	inactive	inactive	inactive	inactive	inactive	inactive	inactive	–
CSc1nc(N2CCOCC2)nc2ncn(Cc3ccc4ccccc4c3)c12	8 (≈ 3.13 µg/mL)	8 (≈ 3.13 µg/mL)	> 500	> 500	32 (≈ 12.5 µg/mL)	64 (≈ 25.1 µg/mL)	64 (≈ 25.1 µg/mL)	42.4	5.3	inactive	inactive	inactive	inactive	inactive	inactive	inactive	inactive	–
CCNc1nc(N2CCOCC2)nc2ncn(Cc3ccc4cc(F)ccc4c3)c12	4 (≈ 1.63 µg/mL)	8 (≈ 3.25 µg/mL)	> 500	> 500	16 (≈ 6.5 µg/mL)	16 (≈ 6.5 µg/mL)	16 (≈ 6.5 µg/mL)	40.7	10.18	inactive	inactive	inactive	inactive	inactive	inactive	inactive	inactive	–
Clc1nc(N2CCOCC2)nc2ncn(Cc3ccc4ccccc4c3)c12	16 (≈ 6.08 µg/mL)	16 (≈ 6.08 µg/mL)	> 500	> 500	16 (≈ 6.08 µg/mL)	32 (≈ 12.2 µg/mL)	64 (≈ 24.3 µg/mL)	65.6	4.09	inactive	inactive	inactive	inactive	inactive	inactive	inactive	inactive	–
O=c1[nH]c(N2CCOCC2)nc2ncn(Cc3ccc(Cl)c(Cl)c3)c12	16 (≈ 6.08 µg/mL)	32 (≈ 12.2 µg/mL)	> 500	> 500	> 500	> 500	> 500	> 125	>7.8	inactive	inactive	inactive	inactive	inactive	inactive	inactive	inactive	–
O=c1nc(N2CCN(CC3CCCCC3)CC2)sc2c([N+](=O)[O-])cc(C(F)(F)F)cc12 [MACOZINONE]	–	–	–	–	–	–	–	–	–	–	–	–	–	–	–	–	–	MIC [7]: ≤ 0.19 ng/mL
CN(C)c1nc(N2CCOCC2)nc2ncn(Cc3ccc4ccccc4c3)c12	8 (≈ 3.11 µg/mL)	16 (≈ 6.22 µg/mL)	500 (≈ 194 µg/mL)	500 (≈ 194 µg/mL)	32 (≈ 12.4 µg/mL)	64 (≈ 24.9 µg/mL)	125 (≈ 48.6 µg/mL)	55.9	6.99	inactive	inactive	inactive	inactive	inactive	inactive	inactive	inactive	–
c1ccc2cc(Cn3cnc4nc(N5CCOCC5)nc(NC5CCCCC5)c43)ccc2c1	32 (≈ 14.2 µg/mL)	64 (≈ 28.3 µg/mL)	> 500	> 500	64 (≈ 28.3 µg/mL)	125 (≈ 55.3 µg/mL)	250 (≈ 111 µg/mL)	18.9	0.59	inactive	inactive	inactive	inactive	inactive	inactive	inactive	inactive	–
O=C1CCc2c(OC[C@]3(O)CCN(c4c(F)cc(Cl)cc4F)C[C@H]3O)ccc(F)c2N1 [QUABODEPISTAT]	–	–	–	–	–	–	–	–	–	–	–	–	–	–	–	–	–	MIC [8]: 0.5 ng/mL (≈ 1.09 nM)
